The source made the active and inactive calls. The rule behind the calls is not given here.
What was measured:
Cannabinoid receptor 1 = Cannabinoid receptor 1 (Homo sapiens, UniProt P21554); assay: Displacement of [3H]CP55940 from recombinant human CB1 receptor expressed in HEK293 cell membranes measured after 90 mins
How it was run: (§1)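 Membranes from HEK-293 cells stably expressing human recombinant CB1 (Bmax 2.5 pmol/mg protein) or CB2 (Bmax 4.7 pmol/mg protein). [3H]-CP-55,940 was used at 0.14 nM for CB1 (Kd 0.18 nM) and 0.084 nM for CB2 (Kd 0.31 nM), with increasing test concentrations, 90 min at 30 °C. Non-specific binding was set with 10 μM WIN 55212-2. Ki came from IC50 via Cheng–Prusoff; n ≥ 3, mean ± SEM. SI = CB1 Ki / CB2 Ki.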

Cannabinoid receptor 2 [1] = biological target: T1, Cannabinoid receptor 2 (Homo sapiens, UniProt P34972); assay: Displacement of [3H]CP55940 from recombinant human CB2 receptor expressed in HEK293 cell membranes at 10 uM measured after 90 mins relative to control
[2] = biological target: Cannabinoid receptor 1 (CB1) (Homo sapiens, UniProt P21554); assay: Displacement of [3H]CP55940 from recombinant human CB1 receptor expressed in HEK293 cell membranes at 10 uM measured after 90 mins relative to control; settings: probe [3H]CP55940
Cannabinoid receptor 2 [3] = biological target: T1, Cannabinoid receptor 2; assay: Displacement of [3H]CP55940 from recombinant human CB2 receptor expressed in HEK293 cell membranes measured after 90 mins; how it was run: as §1
Homo sapiens = species on record: Homo sapiens; assay: Selectivity index, ratio of Ki for displacement of [3H]CP55940 from recombinant human CB1 receptor expressed in HEK293 cell membranes to Ki for displacement of [3H]CP55940 from recombinant human CB2 receptor expressed in HEK293 cell membranes; how it was run: as §1
Cannabinoid receptor 2 [4] = biological target: T1, Cannabinoid receptor 2; assay: Antagonist/inverse agonist activity at recombinant human CB2 receptor expressed in HEK293 cell membranes assessed as increase in NKH-477-induced cAMP accumulation measured after 30 mins by luminescence assay; assay type: functional, cell-based
Cannabinoid receptor 2 [5] = biological target: T1, Cannabinoid receptor 2; assay: Antagonist/inverse agonist activity at recombinant human CB2 receptor expressed in HEK293 cell membranes assessed as increase in NKH-477-induced cAMP accumulation preincubated followed by CB2 agonist JWH-133 addition and measured after 30 mins by luminescence assay; assay type: functional, cell-based

T1 sequence (P34972 whole entry): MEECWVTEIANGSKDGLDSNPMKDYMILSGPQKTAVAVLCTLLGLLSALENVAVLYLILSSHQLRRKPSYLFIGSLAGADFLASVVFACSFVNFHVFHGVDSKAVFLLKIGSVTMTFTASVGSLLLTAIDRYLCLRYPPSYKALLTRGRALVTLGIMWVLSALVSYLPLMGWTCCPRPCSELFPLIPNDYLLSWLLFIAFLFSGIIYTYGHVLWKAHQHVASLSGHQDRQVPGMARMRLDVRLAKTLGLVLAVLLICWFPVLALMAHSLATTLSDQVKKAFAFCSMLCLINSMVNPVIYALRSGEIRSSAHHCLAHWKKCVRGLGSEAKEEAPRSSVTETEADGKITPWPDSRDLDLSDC
Sequence of Cannabinoid receptor 1 (CB1) (P21554 whole entry): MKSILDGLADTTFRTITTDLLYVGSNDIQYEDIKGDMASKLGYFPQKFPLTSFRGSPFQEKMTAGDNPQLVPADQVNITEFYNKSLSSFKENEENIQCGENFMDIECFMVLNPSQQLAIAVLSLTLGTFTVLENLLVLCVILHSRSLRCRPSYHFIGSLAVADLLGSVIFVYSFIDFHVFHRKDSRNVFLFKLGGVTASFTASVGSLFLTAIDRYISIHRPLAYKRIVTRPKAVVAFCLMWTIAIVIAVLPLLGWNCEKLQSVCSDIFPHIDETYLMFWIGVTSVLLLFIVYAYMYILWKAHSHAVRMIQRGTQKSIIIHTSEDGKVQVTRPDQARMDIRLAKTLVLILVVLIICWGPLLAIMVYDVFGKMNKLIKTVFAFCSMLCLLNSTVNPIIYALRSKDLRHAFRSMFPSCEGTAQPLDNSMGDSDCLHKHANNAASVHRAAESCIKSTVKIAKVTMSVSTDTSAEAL
Sequence of Cannabinoid receptor 1 (P21554 whole entry): as above

SMILES: CCN(CC)CCCn1c(Cc2ccc(OC)cc2)nc2cc(C(F)(F)F)ccc21
- Ki (Cannabinoid receptor 1): > 10 µM
- inhibition (Cannabinoid receptor 2 [1]): 16.8%
- inhibition at 1.5 h, 10 µM [2]: 19.2%
- Ki (Cannabinoid receptor 2 [3]): > 10 µM

SMILES: Clc1ccc2c(c1)nc(Cn1nc3ccccc3n1)n2CC[C@@H]1CCCN2CCCC[C@H]12
- Ki (Cannabinoid receptor 1): > 10 µM
- inhibition (Cannabinoid receptor 2 [1]): 10.1%
- inhibition at 1.5 h, 10 µM [2]: 17.6%
- Ki (Cannabinoid receptor 2 [3]): > 10 µM

SMILES: CCN(CC)CCn1c(-c2ccc(OC)cc2)nc2cc(C(F)(F)F)ccc21
- Ki (Cannabinoid receptor 1): > 10 µM
- inhibition (Cannabinoid receptor 2 [1]): 46.9%
- inhibition at 1.5 h, 10 µM [2]: 1.95%
- Ki (Cannabinoid receptor 2 [3]): > 10 µM

SMILES: COCCn1c(Cc2ccc(Cl)c(Cl)c2)nc2cc(C(F)(F)F)ccc21
- Ratio Ki (Homo sapiens): > 1
- Ki (Cannabinoid receptor 1): > 10 µM
- inhibition (Cannabinoid receptor 2 [1]): 53.8%
- inhibition at 1.5 h, 10 µM [2]: 41.4%
- Ki (Cannabinoid receptor 2 [3]): 10 µM

SMILES: COc1ccc(Cc2nc3cc(C(F)(F)F)ccc3n2C[C@@H]2CCCN3CCCC[C@H]23)cc1
- Ki (Cannabinoid receptor 1): > 10 µM
- inhibition (Cannabinoid receptor 2 [1]): 19.7%
- inhibition at 1.5 h, 10 µM [2]: 5.5%
- Ki (Cannabinoid receptor 2 [3]): > 10 µM

SMILES: COc1ccc(Cc2nc3cc(C(C)=O)ccc3n2C[C@@H]2CCCN3CCCC[C@H]23)cc1
- Ki (Cannabinoid receptor 1): > 10 µM
- inhibition (Cannabinoid receptor 2 [1]): 15.6%
- inhibition at 1.5 h, 10 µM [2]: 47.6%
- Ki (Cannabinoid receptor 2 [3]): > 10 µM

SMILES: CCCCn1c(Cc2ccc(Cl)c(Cl)c2)nc2cc(C(F)(F)F)ccc21
- Ratio Ki (Homo sapiens): 27
- Ki (Cannabinoid receptor 1): 10 µM
- inhibition (Cannabinoid receptor 2 [1]): 94.3%
- inhibition at 1.5 h, 10 µM [2]: 53.9%
- Ki (Cannabinoid receptor 2 [3]): 0.37 µM
- Activity (Cannabinoid receptor 2 [4]): Active
- Activity (Cannabinoid receptor 2 [5]): Active

SMILES: CCN(CC)CCCn1c(Cn2nc3ccccc3n2)nc2cc(C(C)=O)ccc21
- Ki (Cannabinoid receptor 1): > 10 µM
- inhibition (Cannabinoid receptor 2 [1]): 17.5%
- inhibition at 1.5 h, 10 µM [2]: 15%
- Ki (Cannabinoid receptor 2 [3]): > 10 µM
